Test results from ChEMBL document CHEMBL1157613, “Salicylic acid based small molecule inhibitor for the oncogenic Src homology-2 domain containing protein tyrosine phosphatase-2 (SHP2)” (J Med Chem, 2010).
Active and inactive are the calls of the source. The calls are words filed in the database; no cut-off is given here.

Tests used:
[1] = biological target: T1, Tyrosine-protein phosphatase non-receptor type 11 (Homo sapiens, UniProt Q06124); experiment: Inhibition of SHP2 […] expressed in Escherichia coli BL21 (DE3) assessed as inhibition of p-nitrophenyl phosphate hydrolysis at pH 7 by spectrophotometry
T1 sequence (Q06124 whole entry): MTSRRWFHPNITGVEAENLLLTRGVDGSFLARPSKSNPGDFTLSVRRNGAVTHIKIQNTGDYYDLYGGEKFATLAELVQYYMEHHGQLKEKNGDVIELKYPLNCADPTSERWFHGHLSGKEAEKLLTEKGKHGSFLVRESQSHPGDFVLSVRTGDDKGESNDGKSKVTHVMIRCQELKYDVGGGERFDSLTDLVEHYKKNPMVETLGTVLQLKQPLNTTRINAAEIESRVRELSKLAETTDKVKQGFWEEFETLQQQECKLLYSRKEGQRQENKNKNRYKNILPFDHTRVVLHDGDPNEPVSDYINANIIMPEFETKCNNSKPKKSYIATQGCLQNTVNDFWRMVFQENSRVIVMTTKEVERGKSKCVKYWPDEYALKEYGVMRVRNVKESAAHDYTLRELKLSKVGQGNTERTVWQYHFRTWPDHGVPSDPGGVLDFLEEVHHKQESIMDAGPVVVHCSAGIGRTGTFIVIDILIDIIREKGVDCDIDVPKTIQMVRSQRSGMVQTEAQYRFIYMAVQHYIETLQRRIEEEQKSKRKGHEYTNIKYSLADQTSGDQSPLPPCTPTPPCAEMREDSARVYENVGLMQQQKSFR

[2] = biological target: T2, Tyrosine-protein phosphatase non-receptor type 11 (Homo sapiens) (UniProt Q06124); experiment: Inhibition of SHP2-dependent ERK1/2 activation in EGF-stimulated HEK293 cells assessed as phosphorylated ERK1/2 level at 20 uM treated for 3 hrs before EGF challenge measured after 60 mins of EGF stimulation by immunoblot analysis; format: cell-based
T2 sequence (whole entry): T1 sequence (Q06124 whole entry)
How it was run: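 HEK293 cells in DMEM with 10% FCS, 4 × 10^5 per well, grown 24 h. They were serum-deprived 16 h, given vehicle or compound at 0-20 μM for 3 h, then stimulated with EGF 2 ng/mL for 60 min. Lysates (30 μg) were run on 10% SDS-PAGE and immunoblotted for phospho-ERK1/2, normalised to total ERK1/2.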

SMILES: Cn1c(-c2ccccc2)c(-c2cn(CCCC(=O)Nc3ccc(-c4ccccc4)cc3)nn2)c2cc(C(=O)O)c(O)cc21
- IC50 [1]: 12 µM

SMILES: Cn1c(-c2ccccc2)c(-c2cn(CCCCC(=O)N3c4ccccc4Sc4ccccc43)nn2)c2cc(C(=O)O)c(O)cc21
- IC50 [1]: 8 µM

SMILES: C#Cc1c(-c2ccccc2)n(C)c2cc(O)c(C(=O)O)cc12
- IC50 [1]: 212 µM

SMILES: Cn1c(-c2ccccc2)c(-c2cn(CC(=O)NC3c4ccccc4-c4ccccc43)nn2)c2cc(C(=O)O)c(O)cc21
- IC50 [1]: 10.4 µM

SMILES: Cn1c(-c2ccccc2)c(-c2cn(CCC(=O)Nc3ccccc3)nn2)c2cc(C(=O)O)c(O)cc21
- IC50 [1]: 86 µM
- inhibition [2]: inactive

SMILES: Cn1c(-c2ccccc2)c(-c2cn(CC(=O)Nc3ccc(-c4ccccc4)cc3)nn2)c2cc(C(=O)O)c(O)cc21
- IC50 [1]: 9.3 µM

SMILES: Cn1c(-c2ccccc2)c(-c2cn(CC(=O)Nc3nc4ccccc4s3)nn2)c2cc(C(=O)O)c(O)cc21
- IC50 [1]: 9.1 µM

SMILES: Cn1c(-c2ccccc2)c(-c2cn(CC(=O)Nc3ccc(N4CCOCC4)cc3)nn2)c2cc(C(=O)O)c(O)cc21
- IC50 [1]: 7.8 µM
